Laboratory results published in ChEMBL document CHEMBL5705905, “Pharmacological targeting of kinases MST1 and MST2 augments tissue repair and regeneration” (Sci Transl Med, 2016).
One block for each compound: values may come before it. The source made the active and inactive calls. The calls are words filed in the database; no cut-off is given here.

Key:
[1] = target: T1, Serine/threonine-protein kinase 3 (Homo sapiens, UniProt Q13188); assay: Inhibition of recombinant His-tagged full-length MST2 (unknown origin) expressing in Escherichia coli assessed as GST-tagged MOB1a phosphorylation level incubated for 30 mins by immunoblot analysis
T1 sequence (Q13188 whole entry): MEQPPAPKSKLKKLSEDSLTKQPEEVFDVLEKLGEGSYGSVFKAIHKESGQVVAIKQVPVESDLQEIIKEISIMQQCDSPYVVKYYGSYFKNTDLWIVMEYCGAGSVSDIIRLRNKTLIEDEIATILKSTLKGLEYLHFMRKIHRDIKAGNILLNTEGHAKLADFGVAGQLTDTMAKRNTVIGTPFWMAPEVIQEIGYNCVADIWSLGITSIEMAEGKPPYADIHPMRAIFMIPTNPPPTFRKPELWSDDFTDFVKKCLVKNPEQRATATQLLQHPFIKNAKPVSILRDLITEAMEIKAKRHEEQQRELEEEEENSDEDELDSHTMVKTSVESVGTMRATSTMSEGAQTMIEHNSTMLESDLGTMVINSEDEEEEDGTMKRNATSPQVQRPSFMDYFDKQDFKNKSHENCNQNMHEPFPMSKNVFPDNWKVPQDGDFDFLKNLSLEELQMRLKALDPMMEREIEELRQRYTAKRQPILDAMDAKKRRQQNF

[2] = test system: Mus musculus; assay: Protection against APAP induced liver injury in mouse assessed as liver centrilobular necrosis at 250 mg/kg, ip administered at 1.5 hrs; format: functional
How it was run: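 Wild-type mice were given APAP orally. NAC at 250 mg/kg was then injected intraperitoneally at 1.5, 2.5 or 3.5 h after APAP. Liver centrilobular necrosis was then assessed.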

[3] = test system: Mus musculus; assay: Protection against APAP induced liver injury in mouse assessed as liver centrilobular necrosis at 250 mg/kg, ip administered at 2.5 hrs; format: functional, organism-based
[4] = test system: Mus musculus; assay: Protection against APAP induced liver injury in mouse assessed as liver centrilobular necrosis at 250 mg/kg, ip administered at 3.5 hrs; format: functional, organism-based
[5] = test system: Mus musculus; assay: Protection against APAP induced liver injury in mouse assessed as decrease in ALT level at 250 mg/kg, ip administered at 2.5 hrs; format: functional, organism-based; details: Serum
[6] = test system: Mus musculus; assay: Protection against APAP induced liver injury in mouse assessed as decrease in ALT level at 250 mg/kg, ip administered at 1.5 hrs; format: functional, organism-based; details: Serum

SMILES: CN1CCC(NS(=O)(=O)c2ccc(Nc3ncc4c(n3)N(C)c3ccsc3C(=O)N4C)cc2)CC1
- IC50 [1]: 3.84 µM

SMILES: CC(=O)N[C@@H](CS)C(=O)O [ACETYLCYSTEINE]
- Activity [2]: Active
- Activity ([2]; record 2): 80%
- Activity [3]: inactive
- Activity [4]: inactive
- Activity [5]: Active
- Activity [6]: Active

SMILES: CSc1ccc(Nc2ncc3c(n2)N(C)c2ccsc2C(=O)N3C)cc1
- IC50 [1]: 1.16 µM

Second part, the compound after the results:

- IC50 [1]: 0.207 µM
SMILES: CN1C(=O)c2sccc2N(C)c2nc(Nc3ccc(S(=O)(=O)NC4CC4)cc3)ncc21

- IC50 [1]: 0.596 µM
SMILES: CN1C(=O)c2sccc2N(C)c2nc(Nc3ccc(S(C)(=O)=O)cc3)ncc21
